Test results taken from PMC3190583 (Journal of clinical pharmacology, 2010).
Like-named read-outs stand apart in the source and are kept apart here. Marks after values point to notes of the source that are not given here.

How the values were obtained:
[1] = Safety and tolerability, on-treatment adverse events, study 2; assay type: in vivo, human; conditions: for Abdominal pain / Accidental injury / Fever / Headache / Otitis media: on-treatment AE; for Abdominal pain / Accidental injury / Fever / Headache / Otitis media / Any AE: patients (percent); for Any AE: on-treatment
Procedure, shortened: (§1)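 Patients randomized 1:1 to 20 or 40 mg delayed-release tablet once daily: about 28 days in study 1, at least 5 consecutive doses in study 2. On-treatment AEs were those occurring during dosing or within 48 h of the last dose. Vital signs were taken 2 h predose and 2, 8 and 12 h postdose on day 1. Physical exam and labs were done on the multiple-dose PK day. Telephone AE follow-up came 14 days after completion.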

[2] = Single-dose pharmacokinetics of pantoprazole delayed-release tablet, study 1; assay type: in vivo, human; conditions: for AUC / CL/F / Cmax / Tmax / Vd/F / half-life: human, plasma, po; for tlag: study 1, 6-11 y, median (range)
[3] = neonates; cited from earlier work
[4] = adults; cited from earlier work
[5] = Single-dose pharmacokinetics of pantoprazole delayed-release tablet, study 2; assay type: in vivo, human; conditions: for AUC / CL/F / Cmax / Tmax / Vd/F / half-life: human, plasma, po; for tlag: study 2, 12-16 y, median (range)
[6] = Safety and tolerability, on-treatment adverse events, study 1; assay type: in vivo, human; conditions: for Abdominal pain / Accidental injury / Fever / Headache / Otitis media / Upper respiratory infection: on-treatment AE; for Abdominal pain / Accidental injury / Fever / Headache / Otitis media / Upper respiratory infection / Any AE: patients (percent); for Any AE: on-treatment
Procedure, shortened: as §1

[7] = study 2, 20 mg once daily (n = 11)
[8] = study 2, 40 mg once daily (n = 11)
[9] = study 2, 20 or 40 mg once daily
[10] = study 2, total of both doses (n = 22)
[11] = study 1, 20 mg once daily (n = 11)
[12] = study 1, 40 mg once daily (n = 13)
[13] = study 1, 20 or 40 mg once daily
[14] = study 1, total of both doses (n = 24)

AUC ([2]; 20 mg): 2500 ± 2100 ng·h/mL | CL/F ([2]; 20 mg): 6.83 mL/min/kg | Cmax ([2]; 20 mg): 1600 ± 1200 ng/mL | Tmax ([2]; 20 mg): 2 h | Vd/F ([2]; 20 mg): 0.43 ± 0.3 L/kg | half-life ([2]; 20 mg): 0.8 ± 0.2 h | AUC ([2]; 40 mg): 3800 ± 1800 ng·h/mL | CL/F ([2]; 40 mg): 6.67 mL/min/kg | Cmax ([2]; 40 mg): 2100 ± 1300 ng/mL | Tmax ([2]; 40 mg): 2 h | Vd/F ([2]; 40 mg): 0.4 ± 0.27 L/kg | half-life ([2]; 40 mg): 0.7 ± 0.2 h | tlag ([2]; single oral 20 mg tablet, n = 10): 1.0 (0.5, 2.0) h | tlag ([2]; single oral 40 mg tablet, n = 12): 0.8 (0, 1.0) ^b h | concentration of pantoprazole at 12 hours after the first dose ([2]; study 1, all patients, 20 or 40 mg, lower limit of quantitation 10 ng/mL): below the lower limit of quantitation | AUC ([5]; 20 mg): 1300 ± 600 ng·h/mL | CL/F ([5]; 20 mg): 4.67 mL/min/kg | Cmax ([5]; 20 mg): 900 ± 500 ng/mL | Tmax ([5]; 20 mg): 1.5 h | Vd/F ([5]; 20 mg): 0.32 ± 0.22 L/kg | half-life ([5]; 20 mg): 0.8 ± 0.3 h | AUC ([5]; 40 mg): 4300 ± 3100 ng·h/mL | CL/F ([5]; 40 mg): 3 mL/min/kg | Cmax ([5]; 40 mg): 2200 ± 1400 ng/mL | Tmax ([5]; 40 mg): 2 h | Vd/F ([5]; 40 mg): 0.21 ± 0.06 L/kg | half-life ([5]; 40 mg): 0.9 ± 0.3 h | tlag ([5]; single oral 20 mg tablet, n = 9): 1.0 (0, 2.5) ^c h | tlag ([5]; single oral 40 mg tablet, n = 11): 1.0 (0, 8) h
SMILES: COc1ccnc(C[S+]([O-])c2nc3ccc(OC(F)F)cc3[nH]2)c1OC (centres unmarked) [pantoprazole]
Abdominal pain [1, 7]: 0 | Accidental injury [1, 7]: 0 | Fever [1, 7]: 0 | Headache [1, 7]: 0 | Otitis media [1, 7]: 0 | Any AE [1, 7]: 2 (18.2) | Abdominal pain [1, 8]: 2 (18.2) | Accidental injury [1, 8]: 0 | Fever [1, 8]: 1 (9.1) | Headache [1, 8]: 1 (9.1) | Otitis media [1, 8]: 0 | Any AE [1, 8]: 4 (36.4) | ECG, QTc changes [1, 9]: no abnormal QTc changes | serious AEs [1, 9]: no serious AEs | severity of all AEs [1, 9]: mild or moderate | Abdominal pain [1, 10]: 2 (9.1) | Accidental injury [1, 10]: 0 | Fever [1, 10]: 1 (4.5) | Headache [1, 10]: 1 (4.5) | Otitis media [1, 10]: 0 | Any AE [1, 10]: 6 (27.3) | mean CL/F [3]: 3.67 mL/min/kg | accumulation on repeated once-daily dosing [4]: does not result in accumulation | half-life [4]: approximately 1 hour | Abdominal pain [6, 11]: 3 (27.3) | Accidental injury [6, 11]: 1 (9.1) | Fever [6, 11]: 1 (9.1) | Headache [6, 11]: 1 (9.1) | Otitis media [6, 11]: 2 (18.2) | Upper respiratory infection [6, 11]: 2 (18.2) | Any AE [6, 11]: 9 (81.8) | Abdominal pain [6, 12]: 1 (7.7) | Accidental injury [6, 12]: 1 (7.7) | Fever [6, 12]: 1 (7.7) | Headache [6, 12]: 2 (15.4) | Otitis media [6, 12]: 0 | Upper respiratory infection [6, 12]: 0 | Any AE [6, 12]: 7 (53.8) | ECG, QTc changes [6, 13]: no abnormal QTc changes | serious AEs [6, 13]: no serious AEs | severity of all AEs [6, 13]: mild or moderate | Abdominal pain [6, 14]: 4 (16.7) | Accidental injury [6, 14]: 2 (8.3) | Fever [6, 14]: 2 (8.3) | Headache [6, 14]: 3 (12.5) | Otitis media [6, 14]: 2 (8.3) | Upper respiratory infection [6, 14]: 2 (8.3) | Any AE [6, 14]: 16 (66.7)
